Experiments:
PBMC [1] = experiment: Cellular uptake in PHA/IL-2-stimulated human PBMC at 1 uM after 24 hrs by MS/MS analysis; format: ADME, cell-based; details: BLD = below limit of detection
How it was run: (§1)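 PHA-stimulated (4 μg/ml PHA, 48 to 72 h; 20 U/ml rhIL-2) human PBMCs at 2 × 10^6 cells/ml in RPMI 1640 with 15% FBS, given tenofovir or prodrug (final 0.01 to 10 μM) for 24 h at 37°C. Cells washed three times in cold 0.9% NaCl, counted, and 1 × 10^7 cell aliquots pelleted. TFV, TFV-MP and TFV-PP were separated by ion-pairing reverse-phase LC and detected by positive-ion electrospray MS. Output is pmol per 10^6 cells.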

PBMC [2] = experiment: Cellular uptake in human PBMC at 10 uM after 24 hrs by MS/MS analysis; format: ADME, cell-based
How it was run: (§2)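 Human PBMCs, unstimulated or PHA/IL-2-stimulated, at 2 × 10^6 cells/ml in RPMI 1640 with 15% FBS, exposed 24 h at 37°C to final 0.01, 0.1, 1.0 or 10 μM of the prodrug, or 1.0 or 10 μM tenofovir. After cold saline washes the cells were counted and 1 × 10^7-cell pellets made. TFV, TFV-MP and TFV-PP were measured by ion-pairing LC with positive-ion electrospray MS as pmol/10^6 cells.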

PBMC [3] = experiment: Cellular uptake in human PBMC at 1 uM after 24 hrs by MS/MS analysis; format: ADME, cell-based; how it was run: as §2
[4] = system: Human immunodeficiency virus 1; experiment: Antiviral activity against HIV1 isolate JR-CSF infected in human PBMC after 48 to 72 hrs by MTS assay in presence of 100% human serum; format: functional; details: Human immunodeficiency virus 1, JRCSF ISOLATE
How it was run: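 The value is an estimate for 100% human serum, extrapolated from JR-CSF EC50s measured in PHA/IL-2 PBMCs. Those assays used a virus preincubation/spinoculation step and contained 0 to 30% human serum on top of 15% FBS.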

[5] = system: Human immunodeficiency virus 1; experiment: Antiviral activity against HIV1 isolate JR-CSF infected in human PBMC after 48 to 72 hrs by MTS assay in presence of 10% human serum; format: functional; details: Human immunodeficiency virus 1, JRCSF ISOLATE
How it was run: (§3)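 This is the PHA/IL-2 PBMC assay run with JR-CSF preincubated with 8 × 10^6 pooled cells for 1 h at 37°C. Cells were then spinoculated at 200 × g for 1 h and held 2 h more. Infected cells (2.5 × 10^4) were added, without virus washout, to wells holding uninfected PBMCs and compound. Medium had 15% FBS, plus 0, 10, 15, 20 or 30% human serum.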

PBMC [6] = experiment: Cellular uptake in PHA/IL-2-stimulated human PBMC at 0.01 uM assessed as TFV level after 24 hrs by MS/MS analysis; format: ADME, cell-based; details: BLD = below limit of detection
How it was run: (§4)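 PHA/IL-2-stimulated PBMCs at 2 × 10^6 cells/ml (5 × 10^7 per flask) were exposed for 24 h at 37°C. Cells were washed three times in cold 0.9% NaCl and counted by trypan blue. Aliquots of 1 × 10^7 cells were pelleted. TFV, TFV-MP and TFV-PP were separated by ion-pairing reverse-phase gradient LC and detected by positive electrospray. Results are given as pmol/10^6 cells.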

PBMC [7] = experiment: Cellular uptake in human PBMC at 0.01 uM assessed as TFV-monophosphate after 24 hrs by MS/MS analysis; format: ADME, cell-based; details: BLD = below limit of detection; how it was run: as §2
PBMC [8] = experiment: Cellular uptake in PHA/IL-2-stimulated human PBMC at 0.1 uM assessed as TFV-monophosphate after 24 hrs by MS/MS analysis; format: ADME, cell-based; details: BLD = below limit of detection; how it was run: as §4
[9] = system: Human immunodeficiency virus 1; experiment: Antiviral activity against HIV1 subtype B isolate Ba-L infected in human MDM […] by MTS assay; format: functional, organism-based; details: Human immunodeficiency virus 1, isolate Ba-L
[10] = system: Human immunodeficiency virus 1; experiment: Antiviral activity against HIV1 subtype B isolate 96USHIPS7 infected in human PBMC after 48 to 72 hrs by MTS assay; format: functional, organism-based; details: Human immunodeficiency virus 1, isolate 96USHIPS7
How it was run: (§5)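 Fresh donor PBMCs, HIV- and HBV-seronegative, were stimulated with 4 μg/ml PHA for 48 to 72 h and kept on 20 U/ml rhIL-2. Cells pooled from at least two donors were seeded at 5 × 10^4 per well and infected at MOI ~0.1. Nine compound concentrations were run in triplicate wells for 7 days.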

[11] = system: Human immunodeficiency virus 1; experiment: Antiviral activity against HIV1 group O isolate BCF03 infected in human PBMC after 48 to 72 hrs by MTS assay; format: functional, organism-based; details: Human immunodeficiency virus 1, isolate BCF03; how it was run: as §5
[12] = system: Human immunodeficiency virus 1; experiment: Antiviral activity against HIV1 subtype C isolate 91IN101 infected in human PBMC after 48 to 72 hrs by MTS assay; format: functional, organism-based; details: Human immunodeficiency virus 1, isolate 93IN101; in the assay text read “93IN101” for “91IN101”; how it was run: as §5
PBMC [13] = experiment: Cellular uptake in human PBMC at 0.1 uM assessed as TFV level after 24 hrs by MS/MS analysis; format: ADME, cell-based; how it was run: as §2
[14] = system: Human immunodeficiency virus 1; experiment: Antiviral activity against HIV1 isolate JR-CSF infected in human PBMC after 48 to 72 hrs by MTS assay; format: functional; details: Human immunodeficiency virus 1, JRCSF ISOLATE; how it was run: as §3
PBMC [15] = experiment: Cellular uptake in human PBMC at 0.1 uM assessed as TFV-monophosphate after 24 hrs by MS/MS analysis; format: ADME, cell-based; details: BLD = below limit of detection; how it was run: as §2
[16] = system: Human immunodeficiency virus 1; experiment: Antiviral activity against HIV1 isolate JR-CSF infected in human PBMC after 48 to 72 hrs by MTS assay in presence of 20% human serum; format: functional; details: Human immunodeficiency virus 1, JRCSF ISOLATE; how it was run: as §3
[17] = system: Human immunodeficiency virus 1; experiment: Antiviral activity against HIV1 subtype B isolate ADA infected in human PBMC after 48 to 72 hrs by MTS assay; format: functional, organism-based; details: Human immunodeficiency virus 1, isolate ADA; how it was run: as §5
[18] = system: Human immunodeficiency virus 1; experiment: Antiviral activity against HIV1 isolate JR-CSF infected in human MDM […] by MTS assay; format: functional; details: Human immunodeficiency virus 1, JRCSF ISOLATE
[19] = system: Human immunodeficiency virus 1; experiment: Antiviral activity against HIV1 subtype C isolate 93MW959 infected in human PBMC after 48 to 72 hrs by MTS assay; format: functional, organism-based; details: Human immunodeficiency virus 1, isolate 93MW959; how it was run: as §5
[20] = system: Human immunodeficiency virus 1; experiment: Antiviral activity against HIV1 subtype B isolate 92TH014 infected in human MDM […] by MTS assay; format: functional, organism-based; details: Human immunodeficiency virus 1, isolate 92TH014
PBMC [21] = experiment: Cellular uptake in PHA/IL-2-stimulated human PBMC at 1 uM assessed as TFV level after 24 hrs by MS/MS analysis; format: ADME, cell-based; how it was run: as §1
PBMC [22] = experiment: Cellular uptake in PHA/IL-2-stimulated human PBMC at 0.01 uM assessed as TFV-diphosphate after 24 hrs by MS/MS analysis; format: ADME, cell-based; how it was run: as §4
PBMC [23] = experiment: Cellular uptake in human PBMC at 0.1 uM assessed as TFV-diphosphate after 24 hrs by MS/MS analysis; format: ADME, cell-based; how it was run: as §2
[24] = system: Human immunodeficiency virus 1; experiment: Antiviral activity against HIV1 group O isolate BCF01 infected in human PBMC after 48 to 72 hrs by MTS assay; format: functional, organism-based; details: Human immunodeficiency virus 1, isolate BCF01; how it was run: as §5
PBMC [25] = experiment: Cellular uptake in human PBMC at 0.01 uM assessed as TFV-diphosphate after 24 hrs by MS/MS analysis; format: ADME, cell-based; how it was run: as §2

Structure (SMILES): C[C@H](Cn1cnc2c(N)ncnc21)OCP(=O)(O)O [TENOFOVIR ANHYDROUS]
- Drug uptake (PBMC [1]): BLD
- Drug uptake (PBMC [2]): 0.11 pmol/10^6 cells
- Drug uptake (PBMC [3]): Not Active

Structure (SMILES): CCCCCCCCCCCCCCCCOCCCOP(=O)(O)CO[C@H](C)Cn1cnc2c(N)ncnc21 [TENOFOVIR EXALIDEX]
- EC50 [4]: 53 nM
- EC50 [5]: 4.6 nM
- Drug uptake (PBMC [6]): BLD
- Drug uptake (PBMC [7]): BLD
- Drug uptake (PBMC [8]): BLD
- EC50 [9]: 3.1 nM
- EC50 [10]: 1.5 nM
- EC50 [11]: 5 nM
- EC50 [12]: 2.8 nM
- Drug uptake (PBMC [13]): 0.05 pmol/10^6 cells
- EC50 [14]: 1.5 nM
- Drug uptake (PBMC [15]): BLD
- EC50 [16]: 11 nM
- EC50 [17]: 1.5 nM
- EC50 [18]: 3.1 nM
- EC50 [19]: 2.8 nM
- EC50 [20]: 3.1 nM
- Drug uptake (PBMC [21]): 0.56 pmol/10^6 cells
- Drug uptake (PBMC [22]): 0.07 pmol/10^6 cells
- Drug uptake (PBMC [23]): 0.07 pmol/10^6 cells
- EC50 [24]: 5 nM
- Drug uptake (PBMC [25]): 0.07 pmol/10^6 cells
